Laboratory results taken from ChEMBL document CHEMBL4043308 (J Med Chem, 2018).
Active and inactive are the calls of the source. The calls are words filed in the database; no cut-off is given here.

Assays:
[1] = tested on: Mus musculus; assay: Antifibrotic activity in BLM-induced C57BL/6 mouse pulmonary fibrosis model assessed as improvement in lung architecture at 30 mg/kg, ip qd administered 15 days starting 1 day prior to BLM installation by hematoxylin/eosin staining-based microscopic method; type: functional, organism-based
Outline: (§1)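 Bleomycin model: mice 8–10 weeks, 0.01 U orotracheal bleomycin on day 0, 30 mg/kg ip daily from day −1 to 14 (PBS/5% Tween 80 vehicle), killed day 15. Lungs were fixed in 10% neutral buffered formalin, paraffin-embedded, cut at 4 μm and H&E-stained. Sections were examined by light microscopy at ×100–×300.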

[2] = tested on: Mus musculus; assay: Antifibrotic activity in BLM-induced C57BL/6 mouse pulmonary fibrosis model assessed as decrease in contiguous fibrotic walls at 30 mg/kg, ip qd administered 15 days starting 1 day prior to BLM installation by hematoxylin/eosin staining-based microscopic method; type: functional, organism-based; outline: as §1
[3] = tested on: Mus musculus; assay: Antifibrotic activity in BLM-induced C57BL/6 mouse pulmonary fibrosis model assessed as decrease in fibrotic lesions at 30 mg/kg, ip qd administered 15 days starting 1 day prior to BLM installation by hematoxylin/eosin staining-based microscopic method; type: functional, organism-based; outline: as §1
[4] = tested on: Mus musculus; assay: Antifibrotic activity in BLM-induced C57BL/6 mouse pulmonary fibrosis model assessed as decrease in inflammatory cell influx in bronchoalveolar lavage fluid at 30 mg/kg, ip qd administered 15 days starting 1 day prior to BLM installation by trypan blue assay relative to control; type: functional; set-up: scale not given: the % may be the effect or the level left
Outline: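 Mice (C57BL/6, 8–10 weeks) had orotracheal bleomycin 0.01 U on day 0 and ip dosing at 30 mg/kg daily from day −1 to 14, n = 10. On day 15, lungs were lavaged 3 × 1 mL 0.9% NaCl. BALF was spun at 1200 rpm for 10 min, and pellet cells were counted with 0.4% trypan blue (×10^5 cells/mL). Means ± SE.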

[5] = tested on: Mus musculus; assay: Antifibrotic activity in BLM-induced C57BL/6 mouse pulmonary fibrosis model assessed as decrease in total protein concentration in bronchoalveolar lavage fluid at 30 mg/kg, ip qd administered 15 days starting 1 day prior to BLM installation by Bradford protein assay relative to control; type: functional, organism-based
Outline: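 BALF total protein was measured after orotracheal bleomycin (0.01 U, day 0) and 30 mg/kg ip daily dosing from day −1 to 14. Lavage was done on day 15 with 3 × 1 mL saline, and the supernatant was stored at −80 °C. OD readings were converted to mg/mL using a BSA standard curve (0–2 mg/mL). Means ± SE, paired t test.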

[6] = tested on: Mus musculus; assay: Antifibrotic activity in BLM-induced C57BL/6 mouse pulmonary fibrosis model assessed as decrease in soluble collagen concentration in bronchoalveolar lavage fluid at 30 mg/kg, ip qd administered 15 days starting 1 day prior to BLM installation by Sirius Red assay; type: functional, organism-based
Outline: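 Day-15 BALF from bleomycin-challenged mice given ip drug at 30 mg/kg daily from day −1 to 14. BALF (100 μL) was diluted in 1 mL 0.5 M acetic acid, mixed with an equal volume of Sirius Red (120 μg/mL in 0.5 M acetic acid) and held 30 min at room temperature. After centrifugation, supernatant A540 was read against a rat-tail collagen I standard (0–500 μg/mL).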

[7] = tested on: Mus musculus; assay: Antifibrotic activity in BLM-induced C57BL/6 mouse pulmonary fibrosis model assessed as decrease in ATX activity in bronchoalveolar lavage fluid at 30 mg/kg, ip qd administered 15 days starting 1 day prior to BLM installation by TOOS activity assay; type: functional, organism-based
Outline: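 Male and female C57BL/6 mice (8–10 weeks) got 0.01 U bleomycin in 50 μL saline orotracheally on day 0. Dosing was 30 mg/kg ip once daily from day −1 to 14 in PBS/5% Tween 80 (n = 10). Lungs were lavaged three times with 1 mL saline on day 15. BALF lysoPLD activity was measured by TOOS assay (nmol/min/mL). Means ± SE.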

[8] = Plasma concentration in BLM-induced C57BL/6 mouse pulmonary fibrosis model at 30 mg/kg, ip qd administered 15 days starting 1 day prior to BLM installation measured 1 hr post last dose by LC-MS/MS method; type: ADME, organism-based
Outline: (§2)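 Bleomycin-challenged C57BL/6 mice received 30 mg/kg ip daily from day −1 to 14. Blood was taken 1, 3 and 6 h after the last dose into EDTA (pH 8, final 50 mM). It was centrifuged at 2000g for 20 min at 4 °C, and plasma was stored at −80 °C. Plasma drug levels were quantified by LC–MS/MS (ng/mL).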

[9] = tested on: Plasma; assay: Plasma concentration in BLM-induced C57BL/6 mouse pulmonary fibrosis model at 30 mg/kg, ip qd administered 15 days starting 1 day prior to BLM installation measured 3 to 6 hrs post last dose by LC-MS/MS method; type: ADME, organism-based; conditions: in vivo; outline: as §2
[10] = molecular target: T1, Autotaxin (Mus musculus, UniProt Q9R1E6); assay: Inhibition of mouse ATX-beta using LPC 16:0 as substrate by Amplex Red PLD assay
[11] = molecular target: T1, Autotaxin; assay: Inhibition of mouse ATX-beta using LPC 18:0 as substrate by Amplex Red PLD assay
[12] = molecular target: T1, Autotaxin; assay: Inhibition of recombinant mouse ATX expressed in HEK293 cells using FS3 as substrate preincubated for 15 mins followed by substrate addition measured after 30 mins
[13] = molecular target: T1, Autotaxin; assay: Inhibition of recombinant mouse ATX expressed in HEK293 cells using LPC 17:0 as substrate after 30 mins by LC-MS/MS method
[14] = organism: Rattus norvegicus; assay: animal or person; conditions: Lewis, po, 4 h, read-out: INH

| IC50 [10] [µM] | Structure (SMILES) | other results |
| --- | --- | --- |
| > 5 | COC(=O)[C@H](CCC(=O)NO)NC(=O)CCCCC(=O)Nc1ccc(F)cc1 |  |
| > 5 | O=C(CC[C@H](NC(=O)CCCCC(=O)Nc1ccccc1)C(=O)NO)NO |  |
| 0.7 | O=C(CCCCC(=O)Nc1ccc(B(O)O)cc1)Nc1ccccc1 | IC50 [11]: 4 µM |

The remaining lines, values behind:

| Structure (SMILES) | IC50 [10] [µM] | other results |
| --- | --- | --- |
| CCCC[C@@H](CCCC(=O)NO)NC(=O)CCCCC(=O)Nc1ccccc1 |  | Activity [1]: Active; Activity [2]: Active; Activity [3]: Active; Activity [4]: 50%; Activity [5]: Active; Activity [6]: Active; Activity [7]: Active; concentration at 1 h [8]: 70 ng/mL; Cp [9]: 35 ng/mL |
| O=C(Cc1ccc(NC(=O)CCCCNC(=O)c2ccc(F)cc2)cc1)NO | > 5 |  |
| CCOc1ccc(NC(=O)CCCCC(=O)N[C@@H](CCC(=O)NO)C(=O)OC)cc1 | > 5 |  |
| COC(=O)[C@H](CCC(=O)NO)NC(=O)CCCCC(=O)Nc1ccccc1 | 0.4 |  |
| O=C(Cc1ccc(NC(=O)CCCCC(=O)Nc2ccccc2)cc1)NO |  | IC50 [11]: 0.2 µM |
| COC(=O)[C@H](CCCC(=O)NO)NC(=O)CCCCC(=O)Nc1ccccc1 | 0.05 |  |
| O=C(O)Cc1ccc(NC(=O)CCCCC(=O)Nc2ccccc2)cc1 | > 5 |  |
| COC(=O)[C@H](CCCC(=O)NO)NC(=O)CCCCCCc1ccccc1 | > 5 |  |
| O=C(Cc1ccc(NC(=O)CCCCc2ccc(-c3ccccc3)cc2)cc1)NO | > 5 |  |
| CCCCCCCCCC(=O)Nc1ccc(CC(=O)NO)cc1 | > 5 |  |
| O=C(CCN1CCN(C(=O)OCc2cc(Cl)cc(Cl)c2)CC1)c1ccc2[nH]c(=O)oc2c1 |  | IC50 [12]: 0.0028 µM; IC50 [13]: 0.0017 µM; inhibition in vivo at 30 mg/kg [14]: > 95% |
| COC(=O)[C@H](CCC(=O)NO)NC(=O)CCCCNC(=O)c1ccccc1 | > 5 |  |
| O=C(CCCCC(=O)Nc1ccc(CC(=O)C(F)(F)C(F)(F)F)cc1)Nc1ccccc1 | 3 | IC50 [11]: 0.5 µM |
| COC(=O)[C@H](CCC(=O)NO)NC(=O)CCCCC(=O)Nc1ccc(OC)cc1 | 4.5 |  |
| CCCCCCCCc1ccc(C(=O)Nc2ccc(CC(=O)NO)cc2)cc1 | > 5 |  |
